Results reported in ChEMBL document CHEMBL4145598, “Discovery and Development of 8-Substituted Cycloberberine Derivatives as Novel Antibacterial Agents against MRSA” (ACS Med Chem Lett, 2018).

Tests used:
Type in all cases: functional
[1] = tested on: Staphylococcus aureus; experiment: Antimicrobial activity against methicillin-sensitive Staphylococcus aureus isolate 13-20 after 18 hrs by agar dilution assay; settings: isolate 13-20, 18 h
[2] = tested on: Staphylococcus aureus; experiment: Antimicrobial activity against methicillin-sensitive Staphylococcus aureus isolate 13-21 after 18 hrs by agar dilution assay; settings: isolate 13-21, 18 h
[3] = tested on: Staphylococcus aureus; experiment: Antimicrobial activity against methicillin-resistant Staphylococcus aureus isolate 12-13 after 18 hrs by agar dilution assay; settings: isolate 12-13, 18 h
Summary of the method: (§1)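 Drug-resistant S. aureus (MRSA/VISA) panel. It includes ATCC reference strains and clinical isolates from patients in Chinese hospitals. MIC was determined by standard methods and reported in μg/mL, with levofloxacin as the reference drug.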

[4] = tested on: Staphylococcus aureus; experiment: Antimicrobial activity against methicillin-resistant Staphylococcus aureus isolate 13-18 after 18 hrs by agar dilution assay; settings: isolate 13-18, 18 h; summary of the method: as §1
[5] = tested on: Staphylococcus aureus; experiment: Antimicrobial activity against vancomycin-intermediate Staphylococcus aureus ATCC 700699 after 18 hrs by agar dilution assay; settings: ATCC 700699, 18 h
Summary of the method: (§2)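 MICs in μg/mL against drug-resistant S. aureus (MRSA/VISA) by standard methods, with levofloxacin as the reference drug. ATCC strains were used.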

[6] = tested on: Staphylococcus aureus; experiment: Antimicrobial activity against methicillin-sensitive Staphylococcus aureus isolate 13-19 after 18 hrs by agar dilution assay; settings: isolate 13-19, 18 h
[7] = tested on: Staphylococcus aureus; experiment: Antimicrobial activity against methicillin-resistant Staphylococcus aureus isolate 12-16 after 18 hrs by agar dilution assay; settings: isolate 12-16, 18 h; summary of the method: as §1
[8] = tested on: Staphylococcus aureus; experiment: Antimicrobial activity against methicillin-resistant Staphylococcus aureus isolate 12-3 after 18 hrs by agar dilution assay; settings: isolate 12-3, 18 h; summary of the method: as §1
[9] = tested on: Staphylococcus saprophyticus; experiment: Antimicrobial activity against Staphylococcus saprophyticus ATCC 15305 after 18 hrs by agar dilution assay; settings: ATCC 15305, 18 h
[10] = tested on: Staphylococcus epidermidis; experiment: Antimicrobial activity against methicillin-sensitive Staphylococcus epidermidis ATCC 12228 after 18 hrs by agar dilution assay; settings: ATCC 12228, 18 h
[11] = tested on: Staphylococcus epidermidis; experiment: Antimicrobial activity against methicillin-sensitive Staphylococcus epidermidis isolate 13-1 after 18 hrs by agar dilution assay; settings: isolate 13-1, 18 h
[12] = tested on: Staphylococcus hominis; experiment: Antimicrobial activity against Staphylococcus hominis ATCC 35982 after 18 hrs by agar dilution assay; settings: ATCC 35982, 18 h
[13] = tested on: Staphylococcus aureus; experiment: Antimicrobial activity against methicillin-resistant Staphylococcus aureus ATCC 33591 after 18 hrs by agar dilution assay; settings: ATCC 33591, 18 h; summary of the method: as §1
[14] = tested on: Staphylococcus aureus; experiment: Antimicrobial activity against methicillin-resistant Staphylococcus aureus isolate 12-8 after 18 hrs by agar dilution assay; settings: isolate 12-8, 18 h; summary of the method: as §1
[15] = tested on: Staphylococcus aureus; experiment: Antimicrobial activity against methicillin-resistant Staphylococcus aureus isolate 13-23 after 18 hrs by agar dilution assay; settings: isolate 13-23, 18 h; summary of the method: as §1
[16] = tested on: Staphylococcus aureus; experiment: Antimicrobial activity against methicillin-sensitive Staphylococcus aureus ATCC 29213 after 18 hrs by agar dilution assay; settings: ATCC 29213, 18 h
[17] = tested on: Staphylococcus aureus; experiment: Antimicrobial activity against methicillin-sensitive Staphylococcus aureus isolate 15 after 18 hrs by agar dilution assay; settings: isolate 15, 18 h
[18] = tested on: Staphylococcus aureus; experiment: Antimicrobial activity against vancomycin-intermediate Staphylococcus aureus ATCC 700698 after 18 hrs by agar dilution assay; settings: ATCC 700698, 18 h; summary of the method: as §2
[19] = tested on: Staphylococcus aureus; experiment: Antimicrobial activity against methicillin-resistant Staphylococcus aureus ATCC-BAA-1708 after 18 hrs by agar dilution assay; settings: ATCC-BAA-1708, 18 h; summary of the method: as §1
[20] = tested on: Staphylococcus aureus; experiment: Antimicrobial activity against methicillin-sensitive Staphylococcus aureus isolate 13-17 after 18 hrs by agar dilution assay; settings: isolate 13-17, 18 h

| SMILES | MIC [1] | MIC [2] | MIC [3] | MIC [4] | MIC [5] | MIC [6] | MIC [7] | MIC [8] | MIC [9] | MIC [10] | MIC [11] | MIC [12] | MIC [13] | MIC [14] | MIC [15] | MIC [16] | MIC [17] | MIC [18] | MIC [19] | MIC [20] |
| --- | --- | --- | --- | --- | --- | --- | --- | --- | --- | --- | --- | --- | --- | --- | --- | --- | --- | --- | --- | --- |
| COc1ccc2c(c[n+]3c4c2ccc2c5c(cc(c24)CC3)OCO5)c1O.[Cl-] | 0.25 µg/mL | 0.5 µg/mL | 1 µg/mL | 0.25 µg/mL | 0.25 µg/mL | 0.5 µg/mL | 0.5 µg/mL | 0.25 µg/mL | > 64 µg/mL | 0.5 µg/mL | 0.5 µg/mL | 0.5 µg/mL | 0.25 µg/mL | 0.5 µg/mL | 0.25 µg/mL | 0.25 µg/mL | 4 µg/mL | 0.5 µg/mL | 0.5 µg/mL | 0.25 µg/mL |
| COc1cccc(C(=O)COc2c(OC)ccc3c2c[n+]2c4c3ccc3c5c(cc(c34)CC2)OCO5)c1.[Br-] | 8 µg/mL | 16 µg/mL | 8 µg/mL | 4 µg/mL | > 64 µg/mL | 4 µg/mL | 8 µg/mL | 16 µg/mL | 8 µg/mL | 16 µg/mL | 8 µg/mL | 64 µg/mL | 4 µg/mL | 16 µg/mL | 16 µg/mL | 16 µg/mL | 32 µg/mL | > 64 µg/mL | 64 µg/mL | 4 µg/mL |
| COc1ccc2c(c[n+]3c4c2ccc2c5c(cc(c24)CC3)OCO5)c1NC(=O)c1ccccn1.[Cl-] | > 64 µg/mL | > 64 µg/mL | > 64 µg/mL | > 64 µg/mL | > 64 µg/mL | > 64 µg/mL | > 64 µg/mL | > 64 µg/mL | > 64 µg/mL | > 64 µg/mL | > 64 µg/mL | > 64 µg/mL | > 64 µg/mL | > 64 µg/mL | > 64 µg/mL | > 64 µg/mL | > 64 µg/mL | > 64 µg/mL | > 64 µg/mL | > 64 µg/mL |
| COc1ccc2c(c[n+]3c4c2ccc2c5c(cc(c24)CC3)OCO5)c1OCC(=O)c1ccc(F)cc1.[Br-] | 16 µg/mL | 8 µg/mL | 8 µg/mL | 16 µg/mL | > 64 µg/mL | 8 µg/mL | 16 µg/mL | 8 µg/mL | 32 µg/mL | 8 µg/mL | 8 µg/mL | 32 µg/mL | 8 µg/mL | 8 µg/mL | 8 µg/mL | 64 µg/mL | 8 µg/mL | > 64 µg/mL | 64 µg/mL | 16 µg/mL |
| COc1ccc2c(c[n+]3c4c2ccc2c5c(cc(c24)CC3)OCO5)c1NC(=O)CC1CCCC1.[Cl-] | 8 µg/mL | 8 µg/mL | 16 µg/mL | 8 µg/mL | 4 µg/mL | 8 µg/mL | 8 µg/mL | 8 µg/mL | 32 µg/mL | 8 µg/mL | 8 µg/mL | 8 µg/mL | 8 µg/mL | 8 µg/mL | 8 µg/mL | 8 µg/mL | 8 µg/mL | 64 µg/mL | 4 µg/mL | 8 µg/mL |
| COc1ccc2c(c[n+]3c4c2ccc2c5c(cc(c24)CC3)OCO5)c1OCC(=O)C1CC1.[Br-] | > 64 µg/mL | > 64 µg/mL | > 64 µg/mL | > 64 µg/mL | > 64 µg/mL | > 64 µg/mL | > 64 µg/mL | > 64 µg/mL | > 64 µg/mL | > 64 µg/mL | > 64 µg/mL | > 64 µg/mL | > 64 µg/mL | > 64 µg/mL | > 64 µg/mL | > 64 µg/mL | > 64 µg/mL | > 64 µg/mL | > 64 µg/mL | > 64 µg/mL |
| COc1ccc2c(c[n+]3c4c2ccc2c5c(cc(c24)CC3)OCO5)c1NC(=O)c1cc(C)n(C)n1.[Cl-] | 8 µg/mL | 16 µg/mL | 16 µg/mL | 32 µg/mL | 4 µg/mL | 8 µg/mL | 16 µg/mL | 32 µg/mL | > 64 µg/mL | 32 µg/mL | > 64 µg/mL | > 64 µg/mL | 64 µg/mL | 32 µg/mL | 8 µg/mL | 16 µg/mL | 16 µg/mL | > 64 µg/mL | 16 µg/mL | 16 µg/mL |
| COc1ccc2c(c[n+]3c4c2ccc2c5c(cc(c24)CC3)OCO5)c1NC(=O)C12CC3CC(CC(C3)C1)C2.[Cl-] | > 64 µg/mL | > 64 µg/mL | > 64 µg/mL | > 64 µg/mL | > 64 µg/mL | > 64 µg/mL | > 64 µg/mL | > 64 µg/mL | > 64 µg/mL | > 64 µg/mL | > 64 µg/mL | > 64 µg/mL | > 64 µg/mL | > 64 µg/mL | > 64 µg/mL | > 64 µg/mL | > 64 µg/mL | > 64 µg/mL | > 64 µg/mL | > 64 µg/mL |
| CCC(=O)COc1c(OC)ccc2c1c[n+]1c3c2ccc2c4c(cc(c23)CC1)OCO4.[Br-] | > 64 µg/mL | > 64 µg/mL | > 64 µg/mL | > 64 µg/mL | > 64 µg/mL | > 64 µg/mL | > 64 µg/mL | > 64 µg/mL | > 64 µg/mL | > 64 µg/mL | > 64 µg/mL | > 64 µg/mL | > 64 µg/mL | > 64 µg/mL | > 64 µg/mL | > 64 µg/mL | > 64 µg/mL | > 64 µg/mL | > 64 µg/mL | > 64 µg/mL |
| COc1ccc2c(c[n+]3c4c2ccc2c5c(cc(c24)CC3)OCO5)c1NCc1ccccc1.[Cl-] | 64 µg/mL | 64 µg/mL | 64 µg/mL | 64 µg/mL | > 64 µg/mL | 64 µg/mL | 64 µg/mL | 64 µg/mL | 8 µg/mL | 8 µg/mL | 64 µg/mL | 8 µg/mL | 64 µg/mL | 64 µg/mL | 64 µg/mL | 64 µg/mL | 64 µg/mL | 32 µg/mL | 64 µg/mL | 64 µg/mL |
| COc1ccc2c(c[n+]3c4c2ccc2c5c(cc(c24)CC3)OCO5)c1OCC(=O)C(C)(C)C.[Br-] | 32 µg/mL | 32 µg/mL | 32 µg/mL | 32 µg/mL | > 64 µg/mL | 32 µg/mL | 32 µg/mL | 32 µg/mL | 32 µg/mL | 32 µg/mL | 32 µg/mL | 16 µg/mL | 32 µg/mL | 64 µg/mL | 32 µg/mL | 32 µg/mL | 64 µg/mL | > 64 µg/mL | 32 µg/mL | 32 µg/mL |
| COc1ccc(C(=O)COc2c(OC)ccc3c2c[n+]2c4c3ccc3c5c(cc(c34)CC2)OCO5)cc1C(F)(F)F.[Br-] | 4 µg/mL | 8 µg/mL | 4 µg/mL | 8 µg/mL | > 64 µg/mL | 4 µg/mL | 8 µg/mL | 4 µg/mL | 4 µg/mL | 4 µg/mL | 8 µg/mL | 4 µg/mL | 4 µg/mL | 8 µg/mL | 4 µg/mL | 4 µg/mL | 4 µg/mL | > 64 µg/mL | 16 µg/mL | 4 µg/mL |
| COc1ccc2c(c[n+]3c4c2ccc2c5c(cc(c24)CC3)OCO5)c1NCc1ccco1.[Cl-] | 32 µg/mL | 32 µg/mL | 32 µg/mL | 64 µg/mL | > 64 µg/mL | 16 µg/mL | 64 µg/mL | 32 µg/mL | 32 µg/mL | 32 µg/mL | 64 µg/mL | 32 µg/mL | 64 µg/mL | 64 µg/mL | 64 µg/mL | 32 µg/mL | 32 µg/mL | > 64 µg/mL | > 64 µg/mL | 32 µg/mL |
| COc1ccc(CNc2c(OC)ccc3c2c[n+]2c4c3ccc3c5c(cc(c34)CC2)OCO5)cc1.[Cl-] |  |  |  |  | > 64 µg/mL |  |  |  | 16 µg/mL | 8 µg/mL | 64 µg/mL | 8 µg/mL |  |  |  |  |  | 16 µg/mL |  |  |
